Test results published in ChEMBL document CHEMBL4190208, “Design, synthesis and characterization of novel quinacrine analogs that preferentially kill cancer over non-cancer cells through the down-regulation of Bcl-2 and up-regulation of Bax and Bad” (Eur J Med Chem, 2017).
Activity calls are given as the source filed them. The calls are words filed in the database; no cut-off is given here.

What was measured:
MDA-MB-468 [1] = test: Cytotoxicity against human MDA-MB-468 cells assessed as growth inhibition after 48 hrs by SRB assay; type: functional, cell-based; settings: MDA-MB-468, 48 h
Procedure, shortened: (§1)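 Cells seeded at 5000–10,000 per well and exposed continuously for 48 h to seven concentrations ([…]). DMSO stocks were diluted in medium, final DMSO ≤0.1%, and matched DMSO medium served as the negative control. Viable cell mass was read by SRB. IC50 is the concentration giving 50% growth decrease versus control. Values are the mean of triplicates from at least two independent experiments.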

MDA-MB-231 [2] = test: Cytotoxicity against human MDA-MB-231 cells assessed as growth inhibition after 48 hrs by SRB assay; type: functional, cell-based; settings: MDA-MB-231, 48 h; procedure, shortened: as §1
MCF7 [3] = test: Cytotoxicity against human MCF7 cells assessed as growth inhibition after 48 hrs by SRB assay; type: functional, cell-based; settings: MCF7, 48 h; procedure, shortened: as §1
184B5 [4] = test: Cytotoxicity against human 184B5 cells assessed as growth inhibition after 48 hrs by SRB assay; type: cell-based; settings: 184B5, 48 h; procedure, shortened: as §1
MCF-10A = test: Cytotoxicity against human MCF10A cells assessed as growth inhibition after 48 hrs by SRB assay; type: cell-based; procedure, shortened: as §1
[5] = Selectivity index, ratio of IC50 for human MCF10A cells to IC50 for human MDA-MB-231 cells; type: toxicity; settings: MCF10A cells versus MDA-MB-231 cells, read-out: Ratio IC50
[6] = Selectivity index, ratio of IC50 for human MCF10A cells to IC50 for human MCF7 cells; type: toxicity; settings: MCF10A cells versus MCF7 cells, read-out: Ratio IC50
MDA-MB-468 [7] = test: Anticlonogenic activity against human MDA-MB-468 cells at 3.5 uM after 12 days; type: functional, cell-based
MCF7 [8] = test: Anticlonogenic activity against human MCF7 cells at 3.5 uM after 12 days; type: functional, cell-based
HeLa = test: Anticlonogenic activity against human HeLa cells at 3.5 uM after 12 days; type: functional, cell-based
MDA-MB-231 [9] = test: Cell cycle arrest in human MDA-MB-231 cells assessed as accumulation at sub-G1 phase at 6 uM after 48 hrs by flow cytometric method; type: functional, cell-based
184B5 [10] = test: Cell cycle arrest in human 184B5 cells assessed as accumulation at sub-G1 phase at 6 uM after 48 hrs by flow cytometric method; type: ADME, cell-based; settings: 184b5, 48 h
MDA-MB-231 [11] = test: Induction of apoptosis in human MDA-MB-231 cells assessed as change in cell morphology at 6 uM after 24 hrs by acridine orange/ethidium bromide staining-based confocal microscopic method; type: functional
MDA-MB-231 [12] = test: Induction of apoptosis in human MDA-MB-231 cells assessed as increase in PARP cleavage at 6 uM after 24 hrs by Western blot method; type: functional, cell-based
MDA-MB-231 [13] = test: Induction of apoptosis in human MDA-MB-231 cells at 6 uM after 24 hrs by TUNEL assay; type: functional, cell-based
MCF7 [14] = test: Induction of apoptosis in human MCF7 cells at 6 uM after 24 hrs by TUNEL assay; type: functional, cell-based
MDA-MB-231 [15] = test: Induction of apoptosis in human MDA-MB-231 cells assessed as downregulation of Bcl-2 expression at 6 uM after 24 to 72 hrs by Western blot method; type: functional, cell-based
MDA-MB-231 [16] = test: Induction of apoptosis in human MDA-MB-231 cells assessed as upregulation of Bad expression at 6 uM after 24 to 72 hrs by Western blot method; type: functional, cell-based
MDA-MB-231 [17] = test: Induction of apoptosis in human MDA-MB-231 cells assessed as upregulation of Bax expression at 6 uM after 24 to 72 hrs by Western blot method; type: functional, cell-based
MDA-MB-231 [18] = test: Induction of apoptosis in human MDA-MB-231 cells assessed as increase in cytochrome c levels in mitochondria at 6 uM after 24 to 72 hrs by Western blot method; type: functional, cell-based
MDA-MB-231 [19] = test: Effect on Bcl-XL levels in human MDA-MB-231 cells at 6 uM after 24 to 72 hrs by Western blot method; type: functional, cell-based
MCF7 [20] = test: Induction of apoptosis in human MCF7 cells assessed as upregulation of Bad expression at 4 to 6 uM after 48 hrs by Western blot method; type: functional, cell-based

SMILES | IC50 (MDA-MB-468 [1]) [µM] | IC50 (MDA-MB-231 [2]) [µM] | IC50 (MCF7 [3]) [µM] | IC50 (184B5 [4]) [µM] | further results
COc1ccc2nc3cc(Cl)ccc3c(NCCCN3C(=O)CSC3c3ccc(Cl)cc3)c2c1 (stereo not given) | 4.19 | 3.73 | 3.96 | 4.58 | 
COc1ccc2nc3cc(Cl)ccc3c(NCCCN3C(=O)CSC3c3ccccc3Cl)c2c1 (stereo not given) | 3.89 | 3.85 | 3.87 | 13.2 | 
COc1ccc2nc3cc(Cl)ccc3c(NCCCN3C(=O)CSC3c3ccnc4ccccc34)c2c1 (stereo not given) | 6.64 | 3.7 | 6.55 | 13.1 | 
COc1ccc2nc3cc(Cl)ccc3c(NCCCN3C(=O)CSC3c3ccc[nH]3)c2c1 (stereo not given) | 4.52 | 6.4 | 10.6 | 18.4 | 
COc1ccc2nc3cc(Cl)ccc3c(NCCCN3C(=O)CSC3c3ccc(Cl)cc3Cl)c2c1 (stereo not given) | 4.15 | 4.05 | 4.1 | 7.22 | 
COc1ccc2nc3cc(Cl)ccc3c(NCCCN3C(=O)CSC3c3ccccc3)c2c1 (stereo not given) | 2.54 | 3.55 | 3.23 | 8.06 | 
COc1ccc2nc3cc(Cl)ccc3c(NCCCN3C(=O)CSC3C3CCCCC3)c2c1 (stereo not given) | 3.75 | 3.86 | 3.81 | 3.14 | 
COc1ccc2nc3cc(Cl)ccc3c(NCCCN3C(=O)CSC3c3c(F)cccc3Cl)c2c1 (stereo not given) | 3.96 | 2.12 | 3.04 | 8.07 | 
COc1ccc2nc3cc(Cl)ccc3c(NCCCN3C(=O)CSC3c3ccc([N+](=O)[O-])cc3)c2c1 (stereo not given) | 4.87 | 3.86 | 4.36 | 17.8 | 
COc1ccc2nc3cc(Cl)ccc3c(NCCCN3C(=O)CSC3c3ccco3)c2c1 (stereo not given) | 5.58 | 1.97 | 4.78 | 13.4 | 
COc1ccc2nc3cc(Cl)ccc3c(NCCCN3C(=O)CSC3c3ccc(F)cc3F)c2c1 (stereo not given) | 4.15 | 1.8 | 2.97 | 4.14 | 
COc1ccc2nc3cc(Cl)ccc3c(NCCCN3C(=O)CSC3c3ccc(C)cc3)c2c1 (stereo not given) | 3.59 | 2.93 | 3.26 | 7.98 | 
COc1ccc2nc3cc(Cl)ccc3c(NCCCN3C(=O)CSC3c3ccc(Br)cc3)c2c1 (stereo not given) | 3.68 | 3.74 | 3.71 | 4.88 | 
COc1ccc2nc3cc(Cl)ccc3c(NCCCN3C(=O)CSC3c3ccccc3Br)c2c1 (stereo not given) | 4.38 | 3.63 | 4 | 21.6 | 
COc1ccc2nc3cc(Cl)ccc3c(NCCCN3C(=O)CSC3c3ccc(N(c4ccccc4)c4ccccc4)cc3)c2c1 (stereo not given) | 14.4 | 17.6 | 10.4 | 17.8 | 
COc1ccc2nc3cc(Cl)ccc3c(NCCCN3C(=O)CSC3c3ccc(F)cc3)c2c1 (stereo not given) | 4.26 | 1.89 | 3.07 | 12.1 | 
COc1ccc2nc3cc(Cl)ccc3c(NCCCN3C(=O)CSC3c3cccs3)c2c1 (stereo not given) | 4.61 | 6.76 | 3.31 | 18 | 
COc1ccc2nc3cc(Cl)ccc3c(NCCCN3C(=O)CSC3c3ccccc3[N+](=O)[O-])c2c1 (stereo not given) | 3.2 | 4.16 | 3.68 | 30.2 | 
COc1ccc2nc3cc(Cl)ccc3c(NCCCN3C(=O)CSC3c3ccccc3F)c2c1 (stereo not given) | 3.91 | 1.95 | 2.93 | 8.16 | 
COc1ccc2nc3cc(Cl)ccc3c(NCCCN3C(=O)CSC3c3ccc(N(C)C)cc3)c2c1 (stereo not given) | 3.32 | 4.25 | 3.78 | 16.4 | 
COc1ccc2nc3cc(Cl)ccc3c(NCCCN3C(=O)CSC3c3ccncc3)c2c1 (stereo not given) | 5.1 | 1.11 | 2.27 | 16.8 | 
COc1ccc2nc3cc(Cl)ccc3c(NCCCN3C(=O)CSC3c3c(Cl)cccc3Cl)c2c1 (stereo not given) | 4.04 | 3.98 | 4.01 | 28.3 | 
COc1ccc2nc3cc(Cl)ccc3c(NCCCN3C(=O)CSC3c3c(F)cccc3F)c2c1 (stereo not given) | 2.4 | 1.92 | 1.24 | 16.2 | IC50 (MCF-10A): 18.2 µM; selectivity ratio [5]: 7.6; selectivity ratio [6]: 14.7; Activity (MDA-MB-468 [7]): Active; Activity (MCF7 [8]): Active; Activity (HeLa): Active; Activity (MDA-MB-231 [9]): Active; Activity (184B5 [10]): Non-Toxic; Activity (MDA-MB-231 [11]): Active; Activity (MDA-MB-231 [12]): Active; Activity (MDA-MB-231 [13]): Active; Activity (MCF7 [14]): Active; Activity (MDA-MB-231 [15]): Active; Activity (MDA-MB-231 [16]): Active; Activity (MDA-MB-231 [17]): Active; Activity (MDA-MB-231 [18]): Active; Activity (MDA-MB-231 [19]): inactive; Activity (MCF7 [20]): Active
